Legend:
[1] = Cytotoxicity against human 518A2 cells assessed as increase in ROS production at 5 uM after 72 hrs by NBT reduction assay relative to control; type: functional
Summary of the method: (§1)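 NBT assay. HL-60 cells (0.5×10⁶/mL) or trypsinised 518A2 cells (5×10⁴/mL) pre-incubated 24 h at 37 °C, then given compound at a final 5 µM for 24 or 72 h. Medium removed; cells incubated with 0.1% NBT for 1 h (HL-60) or 4 h (518A2). Diformazan dissolved in 2 M KOH/DMSO; A630 read against 405 nm. Given as % of untreated controls; double quadruplicates.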

MCF7 [2] = experiment: Cytotoxicity against human topotecan-resistant MCF7 cells after 48 hrs by MTT assay; type: functional, cell-based; details: MCF7, 48 h
Summary of the method: (§2)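 MTT assay. Cells seeded and cultured 24 h, then exposed to compound for 24, 48 or 72 h. MTT added to a final 0.05% (HL-60, 518A2) or 0.1% (KB-V1, MCF-7) for 2 h. Formazan dissolved in 10% SDS/DMSO with 0.6% acetic acid; absorbance read at 570 nm against 630 nm background. Viability taken relative to untreated controls (100%). IC50 from concentration-response curves, mean ± SD of four independent experiments.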

[3] = Cytotoxicity against human 518A2 cells after 24 hrs by MTT assay; type: functional, cell-based; details: 518A2, 24 h; summary of the method: as §2
HL-60 [4] = experiment: Induction of apoptosis in human HL60 cells assessed as appearance of intact mitochondria in cytosol at 5 uM after 18 hrs using JC1 dye relative to control; type: functional
Summary of the method: (§3)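 Mitochondrial membrane potential measured with JC-1. Cells exposed to 5 µM compound for 6 or 18 h, pelleted at 400 g, stained with 0.2× JC-1 at 37 °C for 15 min (HL-60) or 35 min (518A2), washed and resuspended in PBS. Red fluorescence (ex 585/em 590 nm) and green (ex 510/em 527 nm) read; red/green ratio relative to untreated controls (100%). Mean ± SD, four independent experiments.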

HL-60 [5] = experiment: Cytotoxicity against human HL60 cells after 72 hrs by MTT assay; type: functional, cell-based; details: HL-60, 72 h; summary of the method: as §2
MCF7 [6] = experiment: Cytotoxicity against human topotecan-resistant MCF7 cells after 24 hrs by MTT assay; type: functional, cell-based; details: MCF7, 24 h; summary of the method: as §2
HL-60 [7] = experiment: Cytotoxicity against human HL60 cells after 48 hrs by MTT assay; type: functional, cell-based; details: HL-60, 48 h; summary of the method: as §2
HL-60 [8] = experiment: Induction of apoptosis in human HL60 cells assessed as appearance of intact mitochondria in cytosol at 5 uM after 6 hrs using JC1 dye relative to control; type: functional; summary of the method: as §3
[9] = Cytotoxicity against human vinblastine-resistant KBV1 cells after 72 hrs by MTT assay; type: functional, cell-based; details: KB-V1, 72 h; summary of the method: as §2
HL-60 [10] = experiment: Cytotoxicity against human HL60 cells assessed as increase in ROS production at 5 uM after 72 hrs by NBT reduction assay relative to control; type: functional; summary of the method: as §1
[11] = Cytotoxicity against human vinblastine-resistant KBV1 cells after 48 hrs by MTT assay; type: functional, cell-based; details: KB-V1, 48 h; summary of the method: as §2
518A2 [12] = experiment: Induction of apoptosis in human 518A2 cells assessed as appearance of intact mitochondria in cytosol at 5 uM after 6 hrs using JC1 dye relative to control; type: functional; summary of the method: as §3
518A2 [13] = experiment: Induction of apoptosis in human 518A2 cells assessed as appearance of intact mitochondria in cytosol at 5 uM after 18 hrs using JC1 dye relative to control; type: functional; summary of the method: as §3
MCF7 [14] = experiment: Cytotoxicity against human topotecan-resistant MCF7 cells after 72 hrs by MTT assay; type: functional, cell-based; details: MCF7, 72 h; summary of the method: as §2
[15] = Cytotoxicity against human 518A2 cells assessed as increase in ROS production at 5 uM after 24 hrs by NBT reduction assay relative to control; type: functional; summary of the method: as §1
[16] = Cytotoxicity against human vinblastine-resistant KBV1 cells after 24 hrs by MTT assay; type: functional, cell-based; details: KB-V1, 24 h; summary of the method: as §2
[17] = Cytotoxicity against human 518A2 cells after 48 hrs by MTT assay; type: functional, cell-based; details: 518A2, 48 h; summary of the method: as §2
HL-60 [18] = experiment: Cytotoxicity against human HL60 cells after 24 hrs by MTT assay; type: functional, cell-based; details: HL-60, 24 h; summary of the method: as §2
HL-60 [19] = experiment: Cytotoxicity against human HL60 cells assessed as increase in ROS production at 5 uM after 24 hrs by NBT reduction assay relative to control; type: functional; summary of the method: as §1
[20] = Cytotoxicity against human 518A2 cells after 72 hrs by MTT assay; type: functional, cell-based; details: 518A2, 72 h; summary of the method: as §2

| Compound | Activity [1] [%] | IC50 (MCF7 [2]) [nM] | IC50 [3] [nM] | Activity (HL-60 [4]) [%] | IC50 (HL-60 [5]) [nM] | IC50 (MCF7 [6]) [nM] | IC50 (HL-60 [7]) [nM] | Activity (HL-60 [8]) [%] | IC50 [9] [nM] | Activity (HL-60 [10]) [%] | IC50 [11] [nM] | Activity (518A2 [12]) [%] | Activity (518A2 [13]) [%] | IC50 (MCF7 [14]) [nM] | Activity [15] [%] | IC50 [16] [nM] | IC50 [17] [nM] | IC50 (HL-60 [18]) [nM] | Activity (HL-60 [19]) [%] | IC50 [20] [nM] |
| --- | --- | --- | --- | --- | --- | --- | --- | --- | --- | --- | --- | --- | --- | --- | --- | --- | --- | --- | --- | --- |
| COc1cccc2c1C(=O)c1c(O)c3c(c(O)c1C2=O)C[C@@](O)(/C(CO)=N/NC(=O)CCCCC(=O)O[C@@H]1C[C@H](C)CC[C@H]1C(C)C)C[C@@H]3O[C@H]1C[C@H](N)[C@H](O)[C@H](C)O1.Cl | 1.5 | 4700 | 1200 | 66 | 330 | 6700 | 330 | 93 | 23300 | 5.7 | 34900 | 82 | 79 | 2400 | 2.2 | > 100000 | 420 | 390 | 1 | 320 |
| COc1cccc2c1C(=O)c1c(O)c3c(c(O)c1C2=O)C[C@@](O)(/C(CO)=N/NC(=O)CCCCCCCCCCC(=O)O[C@H]1C[C@H]2CC[C@]1(C)C2(C)C)C[C@@H]3O[C@H]1C[C@H](N)[C@H](O)[C@H](C)O1.Cl | 3.8 | 3800 | 570 | 65 | 130 | 6300 | 190 | 78 | 24200 | 7.9 | 20700 | 66 | 73 | 1800 | 2.7 | 68800 | 230 | 230 | 1.8 | 190 |
| COc1cccc2c1C(=O)c1c(O)c3c(c(O)c1C2=O)C[C@@](O)(/C(CO)=N/NC(=O)CCCCCCCC(=O)O[C@@H]1C[C@H](C)CC[C@H]1C(C)C)C[C@@H]3O[C@H]1C[C@H](N)[C@H](O)[C@H](C)O1.Cl | 1.3 | 7200 | 820 | 68 | 370 | 10200 | 490 | 84 | 21800 | 6.8 | 21500 | 83 | 72 | 4300 | 1.4 | 79600 | 510 | 400 | 1 | 460 |

— ChEMBL document CHEMBL1157852, “Modulation of doxorubicin activity in cancer cells by conjugation with fatty acyl and terpenyl hydrazones” (Eur J Med Chem, 2010)
